ChEMBL document CHEMBL5357046, “Sirtuin 1-activating derivatives belonging to the anilinopyridine class displaying in vivo cardioprotective activities” (2024)
Activity calls are given as the source filed them. The rule behind the calls is not given here.

Assays:
[1] = target: T1, NAD-dependent protein deacetylase sirtuin-1 (Homo sapiens) (UniProt Q96EB6); test: Activation of human recombinant SIRT1 at 3 to 100 uM by fluorescence based spectrofluorometer analysis; conditions: filed as activator, dose 3-100 µM
T1 sequence (whole entry): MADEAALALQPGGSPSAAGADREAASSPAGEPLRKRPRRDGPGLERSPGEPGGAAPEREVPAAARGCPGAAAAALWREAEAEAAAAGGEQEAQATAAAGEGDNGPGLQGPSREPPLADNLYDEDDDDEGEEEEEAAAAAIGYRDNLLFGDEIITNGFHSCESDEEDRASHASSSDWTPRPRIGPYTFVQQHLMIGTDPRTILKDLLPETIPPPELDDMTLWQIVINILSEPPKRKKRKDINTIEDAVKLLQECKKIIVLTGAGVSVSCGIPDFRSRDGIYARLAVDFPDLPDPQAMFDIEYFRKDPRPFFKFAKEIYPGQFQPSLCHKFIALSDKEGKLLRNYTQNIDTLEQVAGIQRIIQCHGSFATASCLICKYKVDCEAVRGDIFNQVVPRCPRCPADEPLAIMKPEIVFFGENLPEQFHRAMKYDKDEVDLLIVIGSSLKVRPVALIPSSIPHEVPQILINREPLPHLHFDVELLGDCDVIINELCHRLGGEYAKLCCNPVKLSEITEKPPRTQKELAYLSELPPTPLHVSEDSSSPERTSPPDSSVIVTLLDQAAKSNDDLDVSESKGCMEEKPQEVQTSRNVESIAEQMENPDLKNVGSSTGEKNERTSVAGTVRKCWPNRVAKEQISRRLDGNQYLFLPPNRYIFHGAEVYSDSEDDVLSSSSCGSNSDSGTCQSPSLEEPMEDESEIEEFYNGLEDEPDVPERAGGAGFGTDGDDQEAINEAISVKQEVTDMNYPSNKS

[2] = target: T1, NAD-dependent protein deacetylase sirtuin-1 (Homo sapiens); test: Activation of human recombinant SIRT1 by fluorescence based spectrofluorometer analysis; conditions: filed as activator, dose 3-100 µM
Rattus norvegicus [3] = test: Cardioprotective activity against acute myocardial infarction Wistar rat model assessed as reduction in percentage of ischemic area to total area of left ventricle at 10 mg/kg, ip by ECG analysis; format: functional; set-up: scale not given: the % may be the effect or the level left
Procedure, shortened: (§1)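 Adult male Wistar rats (350–450 g) dosed i.p. 2 h before surgery (vehicle DMSO 1 ml kg⁻¹), then anaesthetized with thiopental (70 mg kg⁻¹ i.p.). LAD occluded 30 min (ST elevation on ECG, cyanosis) then reperfused 120 min. Hearts washed on Langendorff, LV sliced and stained with TTC 1% at 37 °C for 20 min; infarct area/LV area by planimetry. n = 5 per group.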

[4] = target: T1, NAD-dependent protein deacetylase sirtuin-1 (Homo sapiens); test: Activation of human recombinant SIRT1 at 3 uM by fluorescence based spectrofluorometer analysis
Rattus norvegicus [5] = test: Cardioprotective activity against acute myocardial infarction Wistar rat model assessed as reduction in percentage of ischemic area to total area of left ventricle at 0.1 mg/kg, ip by ECG analysis; format: functional; set-up: scale not given: the % may be the effect or the level left; procedure, shortened: as §1

## Oc1ccc(-c2cccc(Nc3cccc(O)c3)n2)cc1
[1]
  Activity: Active
[2]
  Activity: Dose-Dependent Effect
Rattus norvegicus [3]
  Activity: 6%

## Oc1cccc(Nc2ccnc(-c3cccc(O)c3)c2)c1
[4]
  Activity: inactive
[2]
  Activity: Dose-Dependent Effect

## Oc1cccc(Nc2cccc(-c3cccc(O)c3)n2)c1
[1]
  Activity: Active
[2]
  Activity: Dose-Dependent Effect

## Oc1cccc(Nc2cc(-c3cccc(O)c3)ccn2)c1
[1]
  Activity: Active

## Oc1ccc(Nc2cccc(-c3ccc(O)cc3)n2)cc1
[1]
  Activity: Active
Rattus norvegicus [5]
  Activity: 28%
[2]
  Activity: Dose-Dependent Effect

## Oc1ccc(/C=C/c2cc(O)cc(O)c2)cc1 [RESVERATROL]
Rattus norvegicus [3]
  Activity: 30%

## Oc1ccc(Nc2cccc(-c3cccc(O)c3)n2)cc1
[1]
  Activity: Active
[2]
  Activity: Dose-Dependent Effect
